Assay outcomes: PubChem, several laboratories
EBI2 block: antagonists of human EBI2 receptor; AID 651636; EBI2 beta-arrestin recruitment, luminescence, 7a,25-OHC stimulated; inhibition, % at 5 µM; P32249; 360,000 compounds, 0.81% hits; in the data active = inhibition above about 38%;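 also: enzyme fragment complementation signal reports receptor beta-arrestin coupling in cells; 0% = agonist plus DMSO wells and 100% = wells without agonist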
HTR2A ag: mouse HTR2A agonism via beta-arrestin recruitment | P35363 | CHO-K1 mHTR2A beta-arrestin complementation, luminescence; percent of 30 µM serotonin response | activation, % at 7.6 µM | 360,000 compounds, 0.66% hits | AID 624169;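 active = activation above a run cutoff, the mean activation of all tested compounds plus 3 SD, cut at about 14% in these data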;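 also: 0% = plate median of compound wells and 100% = 30 µM serotonin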
MC4R barr agon: agonists of human melanocortin 4 receptor (MC4R) beta-arrestin | P32245 | U2OS MC4R beta-arrestin complementation, luminescence; percent of melanotan II response, DMSO zero | activation, % at 8.9 µM | 360,000 compounds, 0.98% hits | AID 540308;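 active = activation above a per-plate cutoff, the mean activation of sample wells on that plate plus 3 SD, cut at about 8% in these data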
Target sequence (P32245 whole entry, looked up): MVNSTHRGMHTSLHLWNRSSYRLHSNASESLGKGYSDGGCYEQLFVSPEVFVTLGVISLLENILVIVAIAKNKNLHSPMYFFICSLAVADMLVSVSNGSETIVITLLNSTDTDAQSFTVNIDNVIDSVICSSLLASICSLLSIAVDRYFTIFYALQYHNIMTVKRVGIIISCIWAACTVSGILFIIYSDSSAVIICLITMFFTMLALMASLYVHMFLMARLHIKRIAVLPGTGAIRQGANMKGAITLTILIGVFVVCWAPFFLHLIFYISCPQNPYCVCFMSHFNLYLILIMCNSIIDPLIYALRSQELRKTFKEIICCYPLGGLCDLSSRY
MC4R antagonist: human MC4R antagonism in cAMP assay; P32245; MC4R-expressing cells, MTII-stimulated cAMP, LANCE TR-FRET; inhibition, % at 6.5 µM; 360,000 compounds, 0.48% hits; AID 540295;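 active = inhibition above its plate's cutoff, the mean of tested wells on that plate plus 3 SD, cut at about 29% in these data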;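 also: 0% = Melanotan II alone and 100% = Melanotan II plus saturating MCL0020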
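Material: U2OS-MC4R stable cell line | Reagent: Melanotan II challenge after compound preincubation | Doses: One concentration, 6.5 µM nominal | Incubation: 30-min compound preincubation, 1-h Melanotan II challenge, 1-h detection, room temperature | Signal: TR-FRET cAMP assay | Replicates: One well per compound, no replicates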
EBI2 conf: EBI2 (human) antagonism, single concentration confirmation; shares compounds with EBI2 block; EBI2 beta-arrestin luminescence, 7a,25-OHC antagonism; inhibition, % at 5 µM; 2,400 compounds, 29% hits;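 active = inhibition of at least 50%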
EBI2 ag: counter-screen for EBI2 antagonists: EBI2 agonist activity; shares compounds with EBI2 block; EBI2-expressing cells, agonist mode, luminescence, 60 min; 0% vehicle, 100% 7α,25-dihydroxycholesterol control; AID 652000; 2,400 tested, under 10 active; activation, % at 5 µM;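 active = activation of at least 50%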
bGal cs: counter-screen for EBI2 antagonists: E. coli beta-galactosidase inhibition. shares compounds with EBI2 block. AID 652176. purified beta-galactosidase, luminescent Galacton Star, 15 min. inhibition, % at 5 µM. 2,400 compounds, 1% hits;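 active = replicate-average signal at least 3 plate SD below neutral wells, shown as high inhibition, flagging enzyme-inhibiting false positives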;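 also: 0% = DMSO wells with enzyme and 100% = wells lacking enzyme; higher means stronger loss of beta-gal luminescence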
* hit, by the source's call; / = no result shown. In the library only some 2.8% were active in any assay of this set; here they are far more common.

SMILES | EBI2 block | HTR2A ag | MC4R barr agon | MC4R antagonist | EBI2 conf | EBI2 ag | bGal cs
COc1ccc(C(=O)N2CCN(c3ccc([N+](=O)[O-])c(-n4nc(C)cc4C)c3)CC2)cc1 | 59* | 4 | -4 | 5 | 24 | -1 | -6
CCn1c(C)cs/c1=N\S(=O)(=O)c1ccccc1 | 1 | -3 | -3 | 7 | / | / | /
O=C(/C=C/c1ccc(Cl)c(C(F)(F)F)c1)N1CCN(c2ccccn2)CC1 | 48* | 7 | 0 | 2 | 37 | 1 | 3
COc1ccc(N2CCN(C(=O)CSc3ccc(C)cc3)CC2)cc1 | 64* | 1 | 5 | 1 | 58* | 1 | 3
CN(C)S(=O)(=O)c1ccc(C(=O)Nc2ccc(Cl)cc2)cc1 | 53* | 3 | 0 | 8 | 50* | 3 | -3
COc1ccc(N(CC(=O)NCc2ccc(F)cc2)C(=O)Cn2nnc(-c3ccc(C)o3)n2)cc1OC | 6 | -2 | -1 | -4 | / | / | /
O=c1cc(CN2CCCCCCC2)c2ccccc2o1 | -7 | 3 | / | / | / | / | /
Cc1ccc2cc3cc(C(=O)N4CCN(Cc5ccccc5)CC4)sc3nc2c1 | 80* | -5 | -3 | -1 | 53* | 0 | -17
CCn1c(SCC(=O)Nc2nccs2)nnc1-c1cc2cccc(OC)c2o1 | 0 | 0 | -2 | 5 | / | / | /
Cc1ccc(NC(=O)N2CCCC(c3ccccc3)C2)cc1 (configuration not stated) | 20 | 1 | -2 | 2 | / | / | /
O=C(CCl)N1CCN(S(=O)(=O)Cc2ccccc2)CC1 | -6 | 5 | -1 | 0 | / | / | /
CC1CC(C)CN(S(=O)(=O)c2ccc(NC(=S)NC(=O)c3ccccc3)cc2)C1 (configuration not stated) | 47* | -7 | 4 | 7 | 21 | 1 | 5
COc1cc2c(cc1OC)C(CNC(=O)C=Cc1cc(OC)c(OC)c(OC)c1)C2 (configuration not stated) | 50* | -1 | -1 | -11 | 32 | 1 | 4
O=S1(=O)CC(N2CCN(CCO)CC2)CN1C1CCCCC1 (configuration not stated) | -6 | 6 | / | / | / | / | /
Oc1ccc(C[C@H]2CN([C@@H](Cc3cccc(O)c3)CN3CCC[C@@H]3CN3C(=S)NC[C@@H]3Cc3ccccc3)C(=S)N2CC2CCCCC2)cc1 | 28 | -9 | / | / | / | / | /
O=c1[nH]c(CN2CCN(S(=O)(=O)c3ccc4ccccc4c3)CC2)nc2ccccc12 | 53* | -1 | 3 | 25 | 25 | 4 | 5
CCOC(=O)[C@]12CCC=C1N(Cc1ccc3c(c1)OCO3)C(=O)[C@H](CC(=O)NCc1cccc(C(F)(F)F)c1)C2 | 7 | -3 | / | / | / | / | /
NC(c1csc(NC(=O)c2cccc(OC(F)(F)F)c2)n1)c1ccccc1Cl (configuration not stated) | 3 | 2 | -3 | -7 | / | / | /
COc1ccc(N2CCN(C(=O)COc3ccc4ccccc4c3)CC2)cc1 | 85* | -4 | -1 | -3 | 35 | 1 | 5
Cc1ccc2oc(C(=O)N3CCC(O)(c4ccccc4)CC3)c(C)c2c1 | 84* | -2 | 1 | 3 | 78* | 1 | 3
C[C@]12c3[nH]c4cc(-c5ccco5)ccc4c3CCN1C(=O)[C@@H](CC(=O)NCC13CC4CC(CC(C4)C1)C3)C[C@@H]2C(=O)N1CCCCC1 | 44* | -7 | -1 | 15 | 13 | -1 | -4
CCc1nc2c(OCc3ccccc3C(=O)OC)cccn2c1N(C)C(=O)CC(C)C | 8 | -2 | -3 | 18 | / | / | /
CCn1c(-c2ccccc2Cl)nn(CC(=O)NCCc2ccccc2)c1=S | 57* | -1 | 0 | 1 | 31 | -1 | -6
CC(C)N1C(=O)c2ccccc2NC(=O)C1C(=O)NCc1ccccc1 (configuration not stated) | -6 | 8 | / | / | / | / | /
CC(=O)c1c(C)[nH]c(C(=O)C(C)Sc2nnc(NC3CC3)s2)c1C (configuration not stated) | 7 | 2 | 0 | 0 | / | / | /
SMILES | EBI2 block | HTR2A ag | MC4R barr agon | MC4R antagonist | EBI2 conf | EBI2 ag | bGal cs
CCOC(=O)Cn1c(COc2ccccc2OC)[n+](C)c2ccccc21 | 2 | -3 | -1 | 1 | / | / | /
O=C(CN1CCN(C(=O)C2CCN(C(=O)/C=C/c3ccccc3)CC2)CC1)Nc1ccc(F)cc1 | 62* | -4 | -2 | 15 | 28 | 0 | 8
O=C1[C@@H]2Cc3c([nH]c4ccccc34)C(c3cccc([N+](=O)[O-])c3)N2C(=O)CN1C1CCN(Cc2ccccc2)CC1 (some centres not stated) | 41* | 7 | 3 | 26 | 37 | 0 | 5
O=S(=O)(Nc1ccc2ccccc2c1)c1ccccc1 | -14 | -2 | 1 | -4 | / | / | /
COc1ccc(NC(=O)CN2CCN(C3c4ccccc4-c4ccccc43)CC2)cc1 | 47* | -1 | 0 | 7 | 43 | 0 | -16
CCc1ccc(S(=O)(=O)NCc2ccc(C(=O)NCCN(Cc3ccccc3)C(C)C)cc2)cc1 | -1 | -6 | 5 | 17 | / | / | /
CO/N=C/c1ccc(Oc2ccc(C)cc2)nc1 | 87* | 0 | 2 | 1 | 73* | 0 | 7
Clc1cccc(Nc2nc(-c3cccnc3)cs2)c1 | 48* | -6 | 0 | 18 | 53* | 0 | 7
Cc1ccc(C(=O)N2CCC(C(=O)c3ccc(F)cc3)CC2)cc1 | 52* | 2 | -2 | -5 | 50* | 1 | 1
O=C(/C=C/c1ccc([N+](=O)[O-])cc1)N1CCN(Cc2ccccc2)CC1 | 90* | 3 | 1 | -4 | 64* | 1 | -10
Cc1ccc(S(=O)(=O)N2CCN(C(=O)c3ccc(S(=O)(=O)N4CCCC4)cc3)CC2)cc1 | -5 | -1 | -2 | 3 | / | / | /
Cc1ccc(NS(=O)(=O)c2cc(C(=O)NCCSc3ccc(C)cc3)ccc2C)cc1 | 44* | -3 | -2 | 24 | 11 | -2 | -8
CN(CCN1CCOCC1)C(=O)C1CCC(=O)N(Cc2ccc(Cl)cc2)C1 (configuration not stated) | -13 | 5 | 0 | 4 | / | / | /
N#Cc1ccc(/C=C\c2nccc3c2[nH]c2ccccc23)cc1 | 48* | -3 | 4 | 8 | 25 | 2 | 3
O=C1c2cnc3nc(SCc4cccc(Cl)c4)nn3c2CC2c3ccccc3CCN12 (configuration not stated) | 42* | -4 | -2 | 0 | 24 | -4 | -7
S=c1[nH]ncc2ccccc12 | 2 | -3 | -1 | -9 | / | / | /
C[C@H](CO)N1C[C@H](C)[C@H](CN(C)C(=O)Nc2ccnc(N3CCOCC3)c2)OCc2cnnn2CCCC1=O | 0 | -1 | 1 | 7 | / | / | /
